GRK2 inh: compounds blocking aptamer binding on GRK2 – biochemical, human GRK2, bead flow cytometry, HTS, primary screen. 0.59% of 330,000 active. inhibition of aptamer binding, % at 10 µM. Beta-adrenergic receptor kinase 1 (Homo sapiens), P25098. FAM-aptamer displacement from GRK2;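 active = inhibition of aptamer binding above 40%, roughly 3 SD of noise, on plates passing a quality check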;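 also: median bead fluorescence of bound FAM aptamer so fluorescent compounds give negative values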
SR-BI uptake up: activators of SR-BI mediated DiI-HDL uptake, primary screen, ldlA[mSR-BI] CHO cells, DiI fluorescence | 3 h; 100 = double the neutral-control signal | activation, % at 12.5 µM | 0.096% of 320,000 active | AID 504775, 2011;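 active = mean replicate activation of at least 60% and every replicate at or above 60%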;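 also: 0% = median plate neutral-control signal and 100% = twice that signal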
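Test system: SR-BI-overexpressing, LDLR-lacking CHO cells; Also added: labelled HDL, 10 µg/mL; Measured by: bottom-read cell fluorescence after medium removal, ex 550/em 595 nm; Timing: 3 h uptake period with compound, 37 °C; Buffer or medium: F12, 0.5% BSA, 25 mM HEPES; Doses: single compound concentration, delivered by pin transfer.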
Rin1 Abl inh: inhibitors of Rin1-Abl protein binding, primary screen, biochemical, TR-FRET. inhibition, % at 7.35 µM. AID 588664, 2011. Tyrosine-protein kinase ABL1 (Homo sapiens) + Ras and Rab interactor 1 (Homo sapiens), …. 0.4% of 360,000 active; in the data active = inhibition above about 5%, passing the limit was not always enough
SR-BI HDL uptake: inhibitors of SR-BI mediated HDL lipid uptake, primary screen, ldlA[mSR-BI] cells, fluorescence, single point; Scavenger receptor class B member 1 (Mus musculus), Q61009; ldlA[mSR-BI] CHO cells, DiI-HDL uptake fluorescence, 3 h; inhibition, % at 12.5 µM; 0.96% of 320,000 active;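 active = mean replicate inhibition of at least 70% and a set share of replicates each scoring 70 or more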;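 also: 0% = median of neutral control wells and 100% = median of positive control wells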
Target sequence (Q61009 whole entry, looked up): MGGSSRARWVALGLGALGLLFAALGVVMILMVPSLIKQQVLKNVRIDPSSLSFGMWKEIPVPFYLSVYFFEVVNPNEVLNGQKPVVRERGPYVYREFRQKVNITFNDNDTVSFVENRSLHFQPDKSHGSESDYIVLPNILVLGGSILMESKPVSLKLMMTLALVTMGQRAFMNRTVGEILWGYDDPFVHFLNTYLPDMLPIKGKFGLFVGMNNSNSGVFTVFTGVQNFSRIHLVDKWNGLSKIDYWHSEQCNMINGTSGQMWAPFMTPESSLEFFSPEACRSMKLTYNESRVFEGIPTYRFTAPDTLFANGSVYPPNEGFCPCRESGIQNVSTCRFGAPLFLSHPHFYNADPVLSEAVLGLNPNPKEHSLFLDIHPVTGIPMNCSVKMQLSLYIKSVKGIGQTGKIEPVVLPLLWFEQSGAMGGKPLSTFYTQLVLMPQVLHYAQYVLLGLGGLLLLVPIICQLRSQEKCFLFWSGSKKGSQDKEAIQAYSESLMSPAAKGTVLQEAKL
GRK2 CP1: GRK2 aptamer-displacing inhibitors, retest, confirmation, biochemical, cherry pick 1, bead flow cytometry | shares compounds with GRK2 inh | bead-bound GRK2, FAM-aptamer displacement | aptamer displacement, % at 10 µM | 4% of 2,000 active;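 active = aptamer displacement above 40%, near three times the noise of non-fluorescent compounds, on plates passing quality checks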;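 also: negative values mostly reflect intrinsic compound fluorescence rather than true enhancement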
Aptamer quench: counter-screen for GRK2 aptamer inhibitors: fluorescent aptamer quenchers; shares compounds with GRK2 inh; Fluorescent RNA aptamer beads, quenching, flow cytometry; hits give high values; fluorescence change (kMESF span), kMESF (concentration not given with the values); 110 tested, under 10 active; AID 504521;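 active = compounds whose bead fluorescence drops by more than 37 kMESF across the dose range, marking them as dye quenchers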
Aptamer quench SP: quenches fluorescent RNA aptamer, GRK2 hit artifact; AID 504580; Carboxyfluorescein RNA aptamer on beads, flow cytometry quenching; hits give low values; 2,000 tested, under 10 active; shares compounds with GRK2 inh; fluorescence response (% of DMSO), % at 10 µM;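 active = compounds that quench the bead-bound fluorescent RNA probe, cutting fluorescence to under half of the solvent control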;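 also: counterscreen run without GRK2 so only probe quenching by compound is measured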
GRK2 confirm 2: GRK2 aptamer-displacing inhibitors, hit retest, confirmation, biochemical, cherry pick 2, bead flow cytometry | shares compounds with GRK2 inh | bead-bound GRK2, FAM-aptamer displacement | inhibition of aptamer binding, % at 10 µM | 360 tested, under 10 active | AID 504782, 2011;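 active = inhibition of aptamer binding above 40%, about triple the noise seen with nonglowing compounds, on plates passing quality control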;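 also: negative values mostly come from compounds that fluoresce themselves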
Aptamer quench3: fluorescence quenching of FAM-labeled RNA aptamer, dose response, artefact control for GRK2 aptamer inhibitor project, biochemical, flow cytometry, cherry pick 2; shares compounds with GRK2 inh; Streptavidin beads; change in fluorescence (kMESF span), kMESF (no concentration beside the values); 25 tested, under 10 active; AID 504819, 2011;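 active = compounds quenching the bead-bound labeled aptamer, with fluorescence dropping by more than 37 kMESF over the dose range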
FAM quench SP: aptamer fluorescence quenching in GRK2 counter-screen; shares compounds with GRK2 inh; carboxyfluorescein RNA aptamer beads, flow cytometry quenching; hits give low values; fluorescence response vs DMSO, % at 10 µM; 360 tested, under 10 active; AID 588494;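 active = response vs DMSO under 50%, meaning signal dropped by over half, treated as fluorescence quencher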;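 also: labelled aptamer on streptavidin beads without GRK2 as a quench counter-screen; 100% = bead fluorescence of DMSO wells and lower means quenching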
FAM quench PS1: quenchers of FAM-labeled RNA aptamer fluorescence, dose response, artefact control for GRK2 aptamer binding project, biochemical, powder set 1, flow cytometry; shares compounds with GRK2 inh; Bead-bound FAM RNA aptamer fluorescence quenching; hits give low values; fluorescence ratio to DMSO, % at 11.1 µM; 35 tested, under 10 active;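 active = compounds that dim the fluorescent label, raw bead signal shifting by over 33 units between lowest and highest dose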
Active calls of the source: *; · = not tested or not shown. A selection: hits, their analogues and other compounds. The true share with any hit is near 1.9%.

SMILES	GRK2 inh	SR-BI uptake up	Rin1 Abl inh	SR-BI HDL uptake	GRK2 CP1	Aptamer quench SP	others
C#CCOc1ccc(/C=C2/C(=O)N(c3ccc(S(N)(=O)=O)cc3)N=C2C)cc1OC	·	·	5	·	·	·
COc1cccc(C(=O)NCc2ccc3c(c2)cc(C)n3C)c1	84*	25	-10	-24	0	96
CN(C)CCN(C)C1CN(Cc2ccc(F)cc2)S(=O)(=O)C1 (centres undefined)	·	·	-1	·	·	·
Cc1cc(-c2cccnc2)c(C#N)c(SCC#N)n1	84*	0	-1	0	1	98
NS(=O)(=O)c1ccc(NC(=O)CN2CCN(Cc3ccccc3)CC2)cc1	2	19	4	-19	·	·
Cc1cc(NC(=O)CSc2nc3c(c(-c4cccnc4)c2C#N)CCC3)no1	77*	5	1	-5	1	90
O=C(NNC(=O)c1cc(F)c(F)cc1Cl)c1ccc(NS(=O)(=O)c2cccs2)cc1	2	-14	4	14	·	·
O=C(Nc1ccc(S(=O)(=O)Nc2nccs2)cc1)c1cc(-c2ccccn2)nc2ccccc12	1	-4	-4	4	·	·
CN(C)CCCNC1=CC(=O)CC(c2ccccc2)C1 (centres undefined)	80*	0	-6	0	-1	104
O=C(CCS(=O)(=O)c1ccc(Br)cc1)Nc1cc(F)ccc1F	82*	6	-1	-6	·	·	GRK2 confirm 2=26;Aptamer quench3=1.4;FAM quench SP=100;FAM quench PS1=99
C/C(=N\Nc1ccc([N+](=O)[O-])cc1)c1ccc2c(c1)OCO2	1	-52	-1	52	·	·
CC(=O)c1c(C)[nH]c(C(=O)OCC(=O)c2ccc(Br)cc2)c1C	·	·	-6	·	·	·
O=C(OCc1nnc(-c2ccccc2)o1)C1CC(=O)N(CCc2ccccc2)C1 (centres undefined)	3	11	1	-11	1	102
O=C(O)CCn1c(=S)oc2ccccc21	2	-1	0	1	·	·
Cc1cccc(N2CC(C(=O)Nc3ccccc3N3CCOCC3)CC2=O)c1C (centres undefined)	32	-14	0	14	1	100
CC(=O)Nc1ccc(NC(=O)C2(C)Cc3c(-c4cccc(C(N)=O)c4)ccnc3O2)cc1 (centres undefined)	·	·	1	·	·	·
O=C(CCS(=O)(=O)c1ccc(Br)cc1)NC1CCCC1	80*	0	5	0	61*	99	Aptamer quench=0.6;Aptamer quench3=4.6
CCOc1ccccc1NC(=O)CCS(=O)(=O)c1ccc(Br)cc1	98*	-2	-1	2	92*	95	Aptamer quench=-4;Aptamer quench3=0.2;FAM quench PS1=100
Cc1cc(C(=O)N/N=C/c2cc(Br)ccc2OC(=O)c2ccccc2)n[nH]1	0	-45	-1	45	·	·
CC1CN(C(=O)c2cccc(S(=O)(=O)N3CCN(c4ccc(F)cc4)CC3)c2)CC(C)O1 (centres undefined)	6	0	-2	0	·	·
COC(=O)C1=C(C)NC(=O)CC1c1cccc(Cl)c1Cl (centres undefined)	0	4	-2	-4	·	·
CC(C)(C)c1cc(C2COC(=O)COCCOCC(=O)OCCOCCO2)cc(C(C)(C)C)c1O (centres undefined)	·	11	5	-11	·	·
C[C@H](CO)N1C[C@H](C)[C@@H](CN(C)S(=O)(=O)c2cn(C)cn2)Oc2c(NS(=O)(=O)c3ccc(F)cc3)cccc2C1=O	0	0	2	0	·	·
Cn1c(=O)c(C(=O)NNC(=O)c2cccc(Cl)c2)c(O)c2ccccc21	90*	5	-1	-5	65*	142	Aptamer quench=-35
CCN1CCN(CC(=O)N2N=CCC2c2ccccc2)CC1 (centres undefined)	100*	5	-3	-5	0	100
SMILES	GRK2 inh	SR-BI uptake up	Rin1 Abl inh	SR-BI HDL uptake	GRK2 CP1	Aptamer quench SP	others
COc1ccccc1C(O)c1ncc(-c2ccccc2C)[nH]1 (centres undefined)	·	·	-4	·	·	·
CCc1nonc1NC(=O)COc1cc(C)c(Cl)c(C)c1	70*	28	3	-28	-3	97
O=C(N/N=C/c1ccc(Br)s1)c1ccc([N+](=O)[O-])cc1	78*	-7	2	7	-26	99
COc1ccccc1N1CCN(c2ccc3c(c2)S(=O)(=O)c2cccc(C(=O)NCc4cccc(F)c4)c2C3=O)CC1	·	·	-4	·	·	·
CCOc1ccc(NC(=O)CCS(=O)(=O)c2ccc(Br)cc2)cc1	83*	6	3	-6	·	·	GRK2 confirm 2=60*;Aptamer quench3=-0.2;FAM quench SP=102;FAM quench PS1=102
N#Cc1c(-c2ccccc2)cc(-c2ccccc2)[nH]c1=O	60*	·	-3	·	·	·	GRK2 confirm 2=4;FAM quench SP=100
C=CCNC(=O)CSc1nnc(-c2cccc(S(=O)(=O)N3CCOCC3)c2)o1	·	·	-1	·	·	·
COc1cc(/C=N/Nc2ccc(C(=O)O)cc2)ccc1O	41*	8	-6	-8	26	90
CC(C)c1cc(C(=O)NC2CCCc3c2cnn3-c2ccccc2F)no1 (centres undefined)	69*	-8	2	8	4	97
CCc1ccccc1NC(=O)CCS(=O)(=O)c1ccc(Br)cc1	57*	1	5	-1	30	96	Aptamer quench=-0.1;Aptamer quench3=-1.3;FAM quench PS1=99
COCCn1c(SCC(=O)Nc2cccc(C)c2)nnc1C(C)C	41*	-6	0	6	·	·	GRK2 confirm 2=5;FAM quench SP=100
O=S(=O)(Nc1ccccc1)c1ccc(-c2cnc(C3CC3)o2)cc1	1	10	0	-10	·	·
O=[N+]([O-])c1ccc(N/N=C/c2cccc(O)c2O)c(S(=O)(=O)N2CCOCC2)c1	0	·	1	·	·	·

Source: PubChem
